Assay outcomes deposited in PubChem BioAssay by several laboratories.
Insulin prom up – insulin promoter activators in MIN6 cells, imaging, high-content screening, mouse beta cells; MIN6 insulin promoter-GFP reporter; active compounds read high; z-score at 5 µM; 190,000 compounds, 0.3% hits;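 active = z-score above 3 at 5 µM with at least 500 cells counted in the well; inconclusive = wells under 500 cells, flagged as cytotoxic or low count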
NPY2 pot ag – NPY-Y2 potentiators or agonists, primary screen, cell-based; Neuropeptide Y receptor type 2 (Homo sapiens), P49146; cells expressing NPY-Y2, potentiator/agonist read-out; activation, % at 3.6 µM; 220,000 compounds, 0.45% hits; AID 1359, 2008; in the data active = activation above about 27%;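 note: cells stimulated with NPY near EC25 plus isoproterenol at EC100; 0% = vehicle plus submaximal agonist and 100% = vehicle plus saturating agonist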
Target sequence (P49146 whole entry, looked up): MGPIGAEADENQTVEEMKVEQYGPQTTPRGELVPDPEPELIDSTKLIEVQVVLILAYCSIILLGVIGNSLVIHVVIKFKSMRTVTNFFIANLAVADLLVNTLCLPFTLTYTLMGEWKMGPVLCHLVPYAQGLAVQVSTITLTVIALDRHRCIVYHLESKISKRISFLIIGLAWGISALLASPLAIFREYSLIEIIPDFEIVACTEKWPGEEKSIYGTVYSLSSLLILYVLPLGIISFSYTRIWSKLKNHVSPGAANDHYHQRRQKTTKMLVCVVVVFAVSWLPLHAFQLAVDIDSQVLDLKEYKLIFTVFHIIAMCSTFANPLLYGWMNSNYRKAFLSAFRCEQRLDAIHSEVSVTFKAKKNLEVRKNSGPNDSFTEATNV
NPY1 pot ag – NPY-Y1 receptor potentiators or agonists, primary screen, cell-based; NPY-Y1 expressing cells, potentiator/agonist activation; activation, % at 3.6 µM; 220,000 compounds, 0.37% hits; AID 1304, 2008; in the data active = activation above about 33%, passing the limit was not always enough;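 note: cells stimulated with NPY at EC10 then isoproterenol at EC100; 0% = low agonist plus stimulus and 100% = saturating agonist plus stimulus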
Target sequence (P25929 whole entry, looked up): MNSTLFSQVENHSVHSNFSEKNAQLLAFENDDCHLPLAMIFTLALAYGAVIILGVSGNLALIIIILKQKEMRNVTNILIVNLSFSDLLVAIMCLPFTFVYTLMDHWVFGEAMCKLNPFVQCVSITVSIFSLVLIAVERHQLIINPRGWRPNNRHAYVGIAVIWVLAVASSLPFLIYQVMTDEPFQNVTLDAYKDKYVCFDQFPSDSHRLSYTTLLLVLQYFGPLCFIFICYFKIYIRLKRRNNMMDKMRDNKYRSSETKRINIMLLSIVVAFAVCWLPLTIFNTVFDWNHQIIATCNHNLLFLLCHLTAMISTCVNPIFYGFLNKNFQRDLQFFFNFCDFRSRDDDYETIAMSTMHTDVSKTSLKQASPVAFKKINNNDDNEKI
INS promoter inh – inhibitors of insulin promoter-driven GFP, primary screen, imaging, TRM-6 cells (human fetal islet line), eGFP reporter, cell count; reporter expression induced with tamoxifen; inhibition, % at 2 µM; 130,000 compounds, 0.9% hits;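 active = inhibition above the mean plus 3 SD, with well images judged a real hit on visual review, cut at about 60% in these data, passing the limit was not always enough; inconclusive = inhibition over the cutoff but images rejected on review; inactive = inhibition not above the cutoff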
NPY-Y1 antag – NPY-Y1 receptor antagonists, primary screen, cell-based. HEK293-CNG Y1 cells, membrane potential fluorescence; NPY at EC95, then isoproterenol. 200,000 compounds, 1% hits. AID 1040, 2008. Neuropeptide Y receptor type 1 (Homo sapiens), P25929. inhibition, % at 3.6 µM;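 active = inhibition above the campaign mean inhibition of all tested compounds plus 3 SD, cut at about 20% in these data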;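 note: 0% = DMSO wells given NPY plus isoproterenol and 100% = isoproterenol alone without NPY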
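Material: Y1- and CNG-channel-expressing HEK293 cells / Probe or stimulus: NPY 25 nM then isoproterenol 1 µM plus Ro 20-1724 25 µM / Doses: 3.6 µM single dose, DMSO 0.4% / Schedule: compound incubation 1 h at room temperature, readout 45 min post-stimulation / Signal: membrane potential fluorescence / Benchmarks: isoproterenol-only wells as full block versus NPY-plus-isoproterenol wells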
NPY Y2 blocker – NPY-Y2 receptor antagonists, primary screen, cell-based; 140,000 compounds, 0.99% hits; inhibition, % at 2.7 µM; NPY-Y2 expressing cells, antagonist mode; in the data active = inhibition above about 17%;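 note: 0% = vehicle with agonist challenge and 100% = reference antagonist with challenge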
NPY-Y1 confirm – NPY-Y1 potentiators or agonists, confirmation, cell-based. shares compounds with NPY1 pot ag. cell-based NPY-Y1 potentiator/agonist assay. activation, % at 3.6 µM. 280 compounds, 20% hits; in the data active = activation above about 45%;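 note: cells challenged with NPY at its EC10 plus isoproterenol stimulus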
NPY-Y2 counter – NPY-Y2 potentiators or agonists, counter-screen for NPY-Y1 potentiator project, cell-based, fluorescence. activation, % at 3.6 µM. shares compounds with NPY1 pot ag. HEK293-CNG cells, membrane-potential fluorescence (FLIPR), 1536-well. 280 compounds, 20% hits; in the data active = activation above about 33%
NPY-Y1 ag – NPY-Y1 direct agonists without NPY, confirmation, counter-screen for NPY-Y1 potentiator project, cell-based, fluorescence | AID 1697, 2009 | shares compounds with NPY1 pot ag | HEK293 Y1-CNGC, membrane potential fluorescence, agonist mode | activation, % at 3.6 µM | 280 compounds, 50% hits;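 active = percent activation above the mean of DMSO-only control wells plus 3 SD of those wells, cut at about 18% in these data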;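 note: cells challenged with isoproterenol plus Ro 20-1724 with no NPY in test wells; Y1 agonism lowers isoproterenol-driven cAMP and reduces probe fluorescence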
NPY-Y2 ag – NPY-Y2 direct agonists without NPY, counter-screen for NPY-Y1 potentiator project, cell-based, fluorescence | shares compounds with NPY1 pot ag | HEK293 Y2-CNGC, membrane potential fluorescence, agonist mode | activation, % at 3.6 µM | 280 compounds, 67% hits | AID 1698, 2009;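 active = activation above the solvent-only control wells' mean plus 3 SD, cut at about 11% in these data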;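 note: 0% = DMSO with isoproterenol and 100% = 40 nM NPY maximal response; agonism lowers cAMP so well fluorescence drops in active wells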
CNGC inh 2 – CNGC cAMP sensor activity inhibitors, counter-screen for NPY-Y1 potentiator/agonist project, cell-based, HEK293-CNG parental, membrane potential fluorescence, Y1 set; 280 compounds, 42% hits; shares compounds with NPY1 pot ag; AID 1704, 2009; isoproterenol cAMP; inhibition, % at 3.6 µM;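 active = inhibition above the mean of stimulated solvent-only control wells plus 3 SD, cut at about 22% in these data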;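 note: 0% = isoproterenol-stimulated DMSO wells and 100% = unstimulated DMSO wells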
* marks the source's active call; other numbers are inactive results; ? = inconclusive; . = no result given. Compounds with a hit are over-represented: about 2.5% of the library has one in this group of screens.

SMILES	Insulin prom up	NPY2 pot ag	NPY1 pot ag	INS promoter inh	NPY-Y1 antag	NPY Y2 blocker	NPY-Y1 confirm	NPY-Y2 counter	NPY-Y1 ag	NPY-Y2 ag	CNGC inh 2
N#C/C(=C\c1cn[nH]c1-c1ccccc1)C(=O)NC1CCCCCC1	.	-16	-9	-10	7	2	.	.	.	.	.
N#CC1=C(N)OC2=C(C(=O)CC(c3ccco3)C2)C1c1ccc(OCc2c(F)cccc2Cl)cc1 (configuration not stated)	0.84	-27	63*	0	1	3	-2	-10	-3	-10	-3
N#Cc1nc(-c2ccc(Cl)cc2)oc1NCc1ccco1	-1.3	11	11	-7	3	2	.	.	.	.	.
Cn1c(SC2CCCCC2=O)nnc1-c1ccncc1 (configuration not stated)	-0.9	4	-11	5	1	1	.	.	.	.	.
COC(=O)c1c(C)[nH]c(C)c1-c1ccccc1Cl	1.6	19	0	.	4	3	.	.	.	.	.
Cc1ccc(C23CC4CC(CC(CN)(C4)C2)C3)cc1	-2	25	35*	.	5	.	40	24	21*	31*	31*
O=[N+]([O-])c1ccc(/C=C/C2=NN(c3ccccc3)C(c3ccco3)C2)o1 (configuration not stated)	.	22	36*	.	-6	.	60*	45*	56*	58*	45*
Brc1ccc(Nc2nc(-c3cccnc3)cs2)cc1	-0.61	28	37*	.	-11	.	42	31	43*	38*	34*
COc1ccc(/C=C/C(=O)c2ccc(O)cc2)cc1COc1ccc(F)cc1	0.23	1	7	16	-6	-2	.	.	.	.	.
COc1ccc(CCn2c(C)cc(C(=O)CSc3nnnn3-c3ccccc3)c2C)cc1	.	-7	65*	40	1	3	-52	-24	-35	-18	-30
c1ccc(C2c3[nH]c4ccccc4c3CCN2Cc2cccn2-c2ccccn2)nc1 (configuration not stated)	0.5	-29	-1	.	.	.	.	.	.	.	.
COc1ccc([N+](=O)[O-])cc1N(CC(O)CN(C)C)S(=O)(=O)c1ccc(C)cc1 (configuration not stated)	-0.07	3	18	.	3	.	.	.	.	.	.
O=C(COc1ccccc1)Nc1ccccc1N1CCCCC1	-0.46	-3	-61	-36	11	11	.	.	.	.	.
Cc1ccccc1-n1nc(C(=O)O)cc1-c1ccccc1	1.1	-8	4	41	-2	6	.	.	.	.	.
O=C1CCC2S/C(=C/Nc3ccc(C(F)(F)F)cc3)C(=O)N12 (configuration not stated)	0.88	18	39*	5	-4	.	35	18	22*	25*	30*
O=C(Nc1ccncc1)c1ccc2c(c1)C(=O)N(C1CCCCC1)C2=O	1	1	45*	13	-1	2	2	17	18*	5	2
CC(C)(C)NC(=O)COC(=O)c1ccc(Cl)nc1	0.29	1	1	.	1	.	.	.	.	.	.
CN(C)Cc1c(O)ccc2oc(Cc3ccccc3)cc12	0.97	21	53*	17	1	8	16	18	21*	26*	-1
Clc1ccc(C2CSc3c4ncnc-4ncn32)cc1 (configuration not stated)	0.71	6	-2	.	.	.	.	.	.	.	.
COC(=O)c1ccc(COC(=O)CNC(=O)c2ccco2)cc1	1.9	-4	0	4	9	2	.	.	.	.	.
CC(=O)Nc1cc2c(cc1C(=O)C(C)C)OCCO2	-0.02	7	-17	62	1	2	.	.	.	.	.
COc1ccc(C(=O)NC2CCCCCC2)cc1S(=O)(=O)Nc1ccc(Br)cc1	1	26	48*	3	-3	2	44*	31	42*	31*	40*
O=C(O)c1ccc(CSc2nnc(-c3ccccc3)n2-c2ccccc2)cc1	.	8	4	.	.	.	.	.	.	.	.
O=C(Sc1ccccc1)c1cccc(Cn2cc(C(F)(F)F)ccc2=O)c1	.	2	1	.	.	.	.	.	.	.	.
CCc1ccc(NC(=O)c2c(C(=O)Nc3ccccc3)sc3nc(C)cc(=O)n23)cc1	-3.6	-13	-47	.	17	.	.	.	.	.	.
SMILES	Insulin prom up	NPY2 pot ag	NPY1 pot ag	INS promoter inh	NPY-Y1 antag	NPY Y2 blocker	NPY-Y1 confirm	NPY-Y2 counter	NPY-Y1 ag	NPY-Y2 ag	CNGC inh 2
Cc1ccc(O)c(C(=O)c2cnc3c(c2)c(-c2ccc(F)cc2)c(C#N)c(=O)n3C)c1	-0.47	9	42*	.	-4	.	61*	55*	49*	54*	34*
O=C(NCc1ccco1)C1CCCN1C(=O)Nc1ccc(Cl)cc1 (configuration not stated)	-0.21	10	17	-64	2	.	.	.	.	.	.
COc1ccc(NC(C)=O)cc1C#N	0.51	-7	14	21	6	.	.	.	.	.	.
Cc1ccc(S(=O)(=O)N(CC(=O)Nc2ccccc2C(=O)O)c2ccc(Cl)cc2)cc1	-0.33	3	44*	-94	4	.	8	4	5	20*	7
COc1ccccc1-n1nnnc1SCC(=O)NC1CCCC1	0.28	13	11	30	0	-4	.	.	.	.	.
CCCn1c(=N)n(CC(O)c2ccc(C)cc2)c2ccccc21 (configuration not stated)	-0.21	-29	-12	.	.	.	.	.	.	.	.
CCC12CN3CCN(CC(C3)/C1=N\NC(=O)c1ccc(F)cc1)C2	.	5	-2	-41	-1	.	.	.	.	.	.
CCc1cccc2c(/C=N/NC(=O)c3cccc(S(=O)(=O)Nc4ccccc4Cl)c3)c[nH]c12	0.02	-2	46*	10	-9	-2	33	27	31*	19*	26*
CCOC(=O)N1CCN(C(=O)/C(=C/c2cccs2)NC(=O)c2cccs2)CC1	1.8	2	43*	38	-1	.	3	-1	-6	-5	-6
